Source: article PMC2989669 (Bioorganic & medicinal chemistry letters, 2010)

Legend:
MIF-CD74 binding = target: T1, MIF-CD74 binding (Homo sapiens, UniProt P14174); assay: MIF-CD74 binding assay; settings: for IC50 or max % inhib CD74 (result in words): MIF-CD74 binding assay
T1 sequence (P14174 2-115 limits assumed): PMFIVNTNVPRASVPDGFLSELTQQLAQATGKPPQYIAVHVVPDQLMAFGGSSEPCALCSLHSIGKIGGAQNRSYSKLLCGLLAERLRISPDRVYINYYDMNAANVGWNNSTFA

human MIF = target: T2, human MIF (Homo sapiens, UniProt P14174); assay: MIF tautomerase assay using 4-hydroxyphenylpyruvate; type: biochemical; settings: for IC50 or max % inhib 4-HPP (result in words): tautomerase assay
T2 sequence (P14174 2-115 limits assumed): T1 sequence (P14174 2-115 limits assumed)
Outline: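 Recombinant human MIF; tautomerase activity measured with 4-hydroxyphenylpyruvate (4-HPP) as substrate. Test compounds were run from 1 nM to 1 mM. IC50 was reported. Where inhibition plateaued below 50%, the maximum percent inhibition was reported instead.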

[1] = test system: MIF-dependent ERK1/2 phosphorylation; assay: MIF-dependent ERK1/2 phosphorylation in human fibroblasts; type: cell-based; settings: human primary fibroblasts, MIF […] trimer, compound 8 nM, 30 min
MIF tautomerase = settings: cited from earlier work

COc1cccc(Cn2cc(-c3ccc(O)cc3)nn2)c1OC [3g]
IC50 (MIF-CD74 binding): ~1 µM
IC50 (human MIF): ~1 µM
effect on MIF-dependent ERK1/2 phosphorylation [1]: strongly inhibits

Cc1cccc(Cn2cc(-c3ccc(O)cc3)nn2)c1 [3c]
IC50 (MIF-CD74 binding): > 1000 µM

Oc1ccc(-n2cc(-c3cccc4ccccc34)nn2)cc1 [5b]
IC50 (MIF-CD74 binding): > 1000 µM

COc1ccccc1Cn1cc(-c2ccc(O)cc2)nn1 [3d]
IC50 or max % inhib CD74 (result in words) (MIF-CD74 binding): Agon
IC50 or max % inhib 4-HPP (result in words) (human MIF): Agon
effect on MIF-dependent ERK1/2 phosphorylation [1]: enhances ERK1/2 phosphorylation

CCOC(=O)c1cc2ccc(O)cc2oc1=O [compound 1]
tautomerase inhibition (reported potency) (MIF tautomerase): 7 µM

Oc1ccc(-n2cc(Cc3cccc(O)c3)nn2)cc1 [4d]
IC50 (MIF-CD74 binding): > 1000 µM
IC50 (human MIF): > 1000 µM

Cc1ccccc1Cn1cc(-c2ccc(O)cc2)nn1 [3b]
IC50 (MIF-CD74 binding): > 1000 µM

Oc1ccc(-n2cc(-c3cncc4ccccc34)nn2)cc1 [5c]
IC50 or max % inhib CD74 (result in words) (MIF-CD74 binding): Agon
IC50 or max % inhib 4-HPP (result in words) (human MIF): Agon
effect on MIF-dependent ERK1/2 phosphorylation [1]: enhances ERK1/2 phosphorylation

O=C(O)c1cccc(Cn2cc(-c3ccc(O)cc3)nn2)c1 [3i]
IC50 (MIF-CD74 binding): > 1000 µM

COc1cccc(Cc2cn(-c3ccc(O)cc3)nn2)c1OC [4i]
IC50 (MIF-CD74 binding): > 1000 µM

Oc1ccc(-n2cc(-c3cccnc3)nn2)cc1 [5a]
IC50 or max % inhib CD74 (result in words) (MIF-CD74 binding): Agon
IC50 or max % inhib 4-HPP (result in words) (human MIF): Agon
effect on MIF-dependent ERK1/2 phosphorylation [1]: enhances ERK1/2 phosphorylation

Oc1ccc(-c2cn(Cc3ccccc3)nn2)cc1 [3a]
IC50 (MIF-CD74 binding): > 1000 µM

COc1ccc(Cn2cc(-c3ccc(O)cc3)nn2)cc1 [3f]
IC50 (MIF-CD74 binding): > 1000 µM

COC(=O)CC1CC(c2ccc(O)cc2)=NO1 (stereo not shown) [compound 2]
tautomerase inhibition (reported potency) (MIF tautomerase): 7 µM

COC(=O)c1cccc(Cn2cc(-c3ccc(O)cc3)nn2)c1 [3h]
IC50 (MIF-CD74 binding): ~1 µM
IC50 (human MIF): ~1 µM
